Laboratory results from ChEMBL document CHEMBL4311951, “Potent and Preferential Degradation of CDK6 via Proteolysis Targeting Chimera Degraders” (J Med Chem, 2019).
Activity calls are given as the source filed them. The calls are words filed in the database; no cut-off is given here.

Tests used:
[1] = target: Protein cereblon/Cyclin-dependent kinase 4 (Homo sapiens, UniProt P11802+Q96SW2); test: Induction of CRBN-mediated CDK4 degradation in human U251 cells after 24 hrs by immunoblot analysis; type: cell-based
Sequence of Protein cereblon/Cyclin-dependent kinase 4 (P11802 whole entry): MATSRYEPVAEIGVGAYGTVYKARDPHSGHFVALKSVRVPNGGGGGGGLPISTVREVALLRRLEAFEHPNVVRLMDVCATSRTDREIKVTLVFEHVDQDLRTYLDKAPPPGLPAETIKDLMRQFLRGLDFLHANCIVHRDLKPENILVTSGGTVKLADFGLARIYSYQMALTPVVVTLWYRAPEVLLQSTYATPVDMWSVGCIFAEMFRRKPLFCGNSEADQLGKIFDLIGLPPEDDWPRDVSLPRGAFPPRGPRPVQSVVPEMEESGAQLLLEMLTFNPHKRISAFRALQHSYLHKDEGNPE
Sequence of Protein cereblon/Cyclin-dependent kinase 4 (Q96SW2 whole entry): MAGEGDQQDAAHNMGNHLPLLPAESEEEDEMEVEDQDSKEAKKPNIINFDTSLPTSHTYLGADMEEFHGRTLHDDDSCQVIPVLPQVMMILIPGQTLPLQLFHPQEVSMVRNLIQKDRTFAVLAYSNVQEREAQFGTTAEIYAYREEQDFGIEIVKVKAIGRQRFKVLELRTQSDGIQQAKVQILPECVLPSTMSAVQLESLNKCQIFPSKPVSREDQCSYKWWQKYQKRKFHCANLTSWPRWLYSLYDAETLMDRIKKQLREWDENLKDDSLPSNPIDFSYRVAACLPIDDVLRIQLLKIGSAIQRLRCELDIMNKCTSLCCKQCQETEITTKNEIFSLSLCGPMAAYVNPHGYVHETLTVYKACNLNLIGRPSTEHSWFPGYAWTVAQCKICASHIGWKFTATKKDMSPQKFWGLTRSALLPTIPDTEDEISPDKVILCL

[2] = target: Protein cereblon/Cyclin-dependent kinase 6 (Homo sapiens, UniProt Q00534+Q96SW2); test: Induction of CRBN-mediated CDK6 degradation in human U251 cells after 24 hrs by immunoblot analysis; type: cell-based
[3] = organism: Homo sapiens; test: Induction of cIAP-mediated CDK6 degradation in human U251 cells at 1 uM after 24 hrs by immunoblot analysis; type: cell-based
[4] = test system: Daoy; test: Induction of cIAP-mediated CDK6 degradation in human DAOY cells at 1 uM after 24 hrs by immunoblot analysis; type: cell-based
How it was run: (§1)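 Medulloblastoma DAOY cells treated 24 h with PROTACs at 1 μM; CDK6 levels then assessed by immunoblot. Palbociclib at 500 nM and 1 μM as positive control.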

[5] = organism: Homo sapiens; test: Induction of cIAP-mediated CDK4 degradation in human U251 cells at 1 uM after 24 hrs by immunoblot analysis; type: cell-based
[6] = target: T1, von Hippel-Lindau disease tumor suppressor/Cyclin-dependent kinase 6 (Homo sapiens) (UniProt Q00534+P40337); test: Induction of VHL-mediated CDK6 degradation in human DAOY cells at 1 uM after 24 hrs by immunoblot analysis; type: cell-based; how it was run: as §1
T1 sequence (P40337 whole entry, looked up): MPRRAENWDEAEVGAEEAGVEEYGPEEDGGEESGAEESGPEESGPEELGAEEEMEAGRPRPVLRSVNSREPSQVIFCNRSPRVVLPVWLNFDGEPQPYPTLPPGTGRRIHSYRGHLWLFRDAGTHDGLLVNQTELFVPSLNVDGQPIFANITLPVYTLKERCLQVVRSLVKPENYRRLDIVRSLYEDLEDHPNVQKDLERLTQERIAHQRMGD
T1 sequence (Q00534 whole entry, looked up): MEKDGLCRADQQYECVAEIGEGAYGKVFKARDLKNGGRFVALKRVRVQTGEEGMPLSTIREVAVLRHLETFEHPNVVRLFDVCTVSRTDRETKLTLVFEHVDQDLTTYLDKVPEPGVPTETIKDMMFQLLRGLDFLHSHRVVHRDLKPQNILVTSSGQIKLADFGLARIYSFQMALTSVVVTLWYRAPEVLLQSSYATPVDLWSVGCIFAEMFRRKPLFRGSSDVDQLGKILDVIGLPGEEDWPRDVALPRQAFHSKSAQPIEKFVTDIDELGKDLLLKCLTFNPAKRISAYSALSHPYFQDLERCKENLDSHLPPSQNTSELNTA

[7] = target: T1, von Hippel-Lindau disease tumor suppressor/Cyclin-dependent kinase 6 (Homo sapiens); test: Induction of VHL-mediated CDK6 degradation in human U251 cells at 1 uM after 24 hrs by immunoblot analysis; type: cell-based
[8] = target: von Hippel-Lindau disease tumor suppressor/Cyclin-dependent kinase 4 (Homo sapiens) (UniProt P11802+P40337); test: Induction of VHL-mediated CDK4 degradation in human U251 cells at 1 uM after 24 hrs by immunoblot analysis; type: cell-based
Sequence of von Hippel-Lindau disease tumor suppressor/Cyclin-dependent kinase 4 (Homo sapiens) (P11802 2-303 limits assumed): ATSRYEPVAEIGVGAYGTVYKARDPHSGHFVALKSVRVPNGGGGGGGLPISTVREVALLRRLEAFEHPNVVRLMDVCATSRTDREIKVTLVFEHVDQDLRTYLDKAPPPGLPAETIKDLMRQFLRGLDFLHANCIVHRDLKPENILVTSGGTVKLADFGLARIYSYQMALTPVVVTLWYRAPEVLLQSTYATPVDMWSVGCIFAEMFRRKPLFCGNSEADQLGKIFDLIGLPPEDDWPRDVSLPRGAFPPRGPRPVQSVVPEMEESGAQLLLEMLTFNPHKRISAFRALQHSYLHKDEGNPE
Sequence of von Hippel-Lindau disease tumor suppressor/Cyclin-dependent kinase 4 (Homo sapiens) (P40337 whole entry partner): as the sequence (P40337 whole entry, looked up) above

[9] = target: T2, E3 ubiquitin-protein ligase Mdm2/CDK6 (Homo sapiens) (UniProt Q00987+Q00534); test: Induction of MDM2-mediated CDK6 degradation in human U251 cells at 1 uM after 24 hrs by immunoblot analysis; type: cell-based
T2 sequence (Q00534 whole entry, looked up): as the sequence (Q00534 whole entry, looked up) above
T2 sequence (Q00987 whole entry, looked up): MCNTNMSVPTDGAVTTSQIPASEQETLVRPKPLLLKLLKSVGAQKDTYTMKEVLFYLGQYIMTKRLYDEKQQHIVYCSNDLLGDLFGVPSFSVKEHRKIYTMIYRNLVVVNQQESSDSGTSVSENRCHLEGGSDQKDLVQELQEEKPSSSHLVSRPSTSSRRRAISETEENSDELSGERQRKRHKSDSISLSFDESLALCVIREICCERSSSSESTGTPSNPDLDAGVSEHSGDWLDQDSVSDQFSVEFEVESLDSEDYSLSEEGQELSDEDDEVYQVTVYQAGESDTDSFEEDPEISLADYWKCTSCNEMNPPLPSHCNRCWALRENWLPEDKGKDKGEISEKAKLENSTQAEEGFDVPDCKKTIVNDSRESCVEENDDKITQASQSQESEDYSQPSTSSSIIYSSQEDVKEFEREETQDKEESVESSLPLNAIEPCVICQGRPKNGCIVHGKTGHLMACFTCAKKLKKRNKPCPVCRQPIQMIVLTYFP

[10] = target: T2, E3 ubiquitin-protein ligase Mdm2/CDK6 (Homo sapiens); test: Induction of MDM2-mediated CDK6 degradation in human DAOY cells at 1 uM after 24 hrs by immunoblot analysis; type: cell-based; how it was run: as §1
[11] = test system: E3 ubiquitin-protein ligase Mdm2/Cyclin-dependent kinase 4 (Homo sapiens); test: Induction of MDM2-mediated CDK4 degradation in human U251 cells at 1 uM after 24 hrs by immunoblot analysis
[12] = organism: Homo sapiens; test: (§2) Antiproliferative activity against human Mino cells after 84 hrs by CCK8 assay; type: functional, cell-based
How it was run: (§3)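 Suspension haematopoietic lines seeded in triplicate in 96-well plates; drug stock added immediately to the final concentrations. After 84 h culture, CCK-8 reagent added and absorbance at OD450 nm read after 2 h incubation.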

[13] = test system: THP-1; test: Antiproliferative activity against human THP1 cells after 84 hrs by CCK8 assay; type: functional, cell-based; how it was run: as §3
[14] = test system: MM1.S; test: Antiproliferative activity against human MM1S cells after 84 hrs by CCK8 assay; type: functional, cell-based; how it was run: as §3
[15] = test system: HL-60; test: Antiproliferative activity against human HL60 cells after 84 hrs by CCK8 assay; type: functional, cell-based; how it was run: as §3
[16] = test system: JeKo-1; test: Antiproliferative activity against human JeKo1 cells after 84 hrs by CCK8 assay; type: functional, cell-based; how it was run: as §3
[17] = test system: RPMI-8226; test: Antiproliferative activity against human RPMI8226 cells after 84 hrs by CCK8 assay; type: functional, cell-based; how it was run: as §3
[18] = as §2; type: functional, cell-based; how it was run: as §3

Structure (SMILES): CC(=O)c1c(C)c2cnc(Nc3ccc(N4CCN(CCOCCOCCNc5cccc6c5C(=O)N(C5CCC(=O)NC5=O)C6=O)CC4)cn3)nc2n(C2CCCC2)c1=O (configuration not stated)
- DC50 [1]: > 50 nM
- DC50 [2]: 1.6 nM

Structure (SMILES): CC(=O)c1c(C)c2cnc(Nc3ccc(N4CCN(Cc5cn(CCCCCCc6cccc7c6C(=O)N(C6CCC(=O)NC6=O)C7=O)nn5)CC4)cn3)nc2n(C2CCCC2)c1=O (configuration not stated)
- DC50 [1]: > 50 nM
- DC50 [2]: 1.7 nM

Structure (SMILES): CN(C)C(=O)c1cc2cnc(Nc3ccc(N4CCN(Cc5cn(CCOCCNc6cccc7c6C(=O)N(C6CCC(=O)NC6=O)C7=O)nn5)CC4)cn3)nc2n1C1CCCC1 (configuration not stated)
- Activity [2]: inactive

Structure (SMILES): CN(C)C(=O)c1cc2cnc(Nc3ccc(N4CCN(Cc5cn(CCOCCOCCNc6cccc7c6C(=O)N(C6CCC(=O)NC6=O)C7=O)nn5)CC4)cn3)nc2n1C1CCCC1 (configuration not stated)
- Activity [2]: inactive

Structure (SMILES): CC(=O)c1c(C)c2cnc(Nc3ccc(N4CCN(Cc5cn(CCCCCCNc6cccc7c6C(=O)N(C6CCC(=O)NC6=O)C7=O)nn5)CC4)cn3)nc2n(C2CCCC2)c1=O (configuration not stated)
- DC50 [1]: > 100 nM
- DC50 [2]: 10.6 nM

Structure (SMILES): CC(=O)c1c(C)c2cnc(Nc3ccc(N4CCN(Cc5cn(CCOCCNC(=O)[C@H](CC(C)C)NC(=O)[C@@H](O)[C@H](N)Cc6ccccc6)nn5)CC4)cn3)nc2n(C2CCCC2)c1=O
- Activity [3]: inactive
- Activity [4]: inactive
- Activity [5]: inactive

Structure (SMILES): CC(=O)c1c(C)c2cnc(Nc3ccc(N4CCN(Cc5cn(CCOCCOCCOCCOCCNC(=O)CCC(=O)N[C@H](C(=O)N6C[C@H](O)C[C@H]6C(=O)NCc6ccc(-c7scnc7C)cc6)C(C)(C)C)nn5)CC4)cn3)nc2n(C2CCCC2)c1=O
- Activity [6]: inactive
- Activity [7]: inactive
- Activity [8]: inactive

Structure (SMILES): COc1ccc(C2=N[C@H](c3ccc(Cl)cc3)[C@H](c3ccc(Cl)cc3)N2C(=O)N2CCN(CC(=O)NCCOCCOCCOCCn3cc(CN4CCN(c5ccc(Nc6ncc7c(C)c(C(C)=O)c(=O)n(C8CCCC8)c7n6)nc5)CC4)nn3)C(=O)C2)c(OC(C)C)c1
- Activity [9]: inactive
- Activity [10]: inactive
- Activity [11]: inactive

Structure (SMILES): COc1ccc(C2=N[C@H](c3ccc(Cl)cc3)[C@H](c3ccc(Cl)cc3)N2C(=O)N2CCN(CC(=O)NCCOCCOCCn3cc(CN4CCN(c5ccc(Nc6ncc7c(C)c(C(C)=O)c(=O)n(C8CCCC8)c7n6)nc5)CC4)nn3)CC2)c(OC(C)C)c1
- Activity [9]: inactive
- Activity [10]: inactive
- Activity [11]: inactive

Structure (SMILES): Cc1nc2c(F)cc(-c3nc(Nc4ccc(CN5CCN(Cc6cn(CCOCCOCCNc7cccc8c7C(=O)N(C7CCC(=O)NC7=O)C8=O)nn6)CC5)cn4)ncc3F)cc2n1C(C)C (configuration not stated)
- DC50 [1]: > 500 nM
- DC50 [2]: 130 nM

Structure (SMILES): CC(=O)c1c(C)c2cnc(Nc3ccc(N4CCN(Cc5cn(CCCCC#Cc6cccc7c6C(=O)N(C6CCC(=O)NC6=O)C7=O)nn5)CC4)cn3)nc2n(C2CCCC2)c1=O (configuration not stated)
- DC50 [1]: > 100 nM
- DC50 [2]: 81.6 nM

Structure (SMILES): CC(=O)c1c(C)c2cnc(Nc3ccc(N4CCN(Cc5cn(CCOCCOCCOCCNC(=O)[C@H](CC(C)C)NC(=O)[C@@H](O)[C@H](N)Cc6ccccc6)nn5)CC4)cn3)nc2n(C2CCCC2)c1=O
- Activity [3]: inactive
- Activity [4]: inactive
- Activity [5]: inactive

Structure (SMILES): CN(C)C(=O)c1cc2cnc(Nc3ccc(N4CCN(Cc5cn(CCOCCOCCOCCNc6cccc7c6C(=O)N(C6CCC(=O)NC6=O)C7=O)nn5)CC4)cn3)nc2n1C1CCCC1 (configuration not stated)
- Activity [2]: inactive

Structure (SMILES): CC(=O)c1c(C)c2cnc(Nc3ccc(N4CCN(CC(=O)NCCOCCNc5cccc6c5C(=O)N(C5CCC(=O)NC5=O)C6=O)CC4)cn3)nc2n(C2CCCC2)c1=O (configuration not stated)
- DC50 [1]: > 100 nM
- DC50 [2]: 1.1 nM

Structure (SMILES): CC(=O)c1c(C)c2cnc(Nc3ccc(N4CCN(Cc5cn(CCOCCOCCOCCNC(=O)CCC(=O)N[C@H](C(=O)N6C[C@H](O)C[C@H]6C(=O)NCc6ccc(-c7scnc7C)cc6)C(C)(C)C)nn5)CC4)cn3)nc2n(C2CCCC2)c1=O
- Activity [6]: inactive
- Activity [7]: inactive
- Activity [8]: inactive

Structure (SMILES): CCN1C(=O)CCC(N2C(=O)c3cccc(NCCOCCOCCn4cc(CN5CCN(c6ccc(Nc7ncc8c(C)c(C(C)=O)c(=O)n(C9CCCC9)c8n7)nc6)CC5)nn4)c3C2=O)C1=O (configuration not stated)
- Activity [12]: inactive
- Activity [13]: inactive
- Activity [14]: inactive
- Activity [15]: inactive
- Activity [16]: inactive
- Activity [17]: inactive

Structure (SMILES): COc1ccc(C2=N[C@H](c3ccc(Cl)cc3)[C@H](c3ccc(Cl)cc3)N2C(=O)N2CCN(CC(=O)NCCOCCn3cc(CN4CCN(c5ccc(Nc6ncc7c(C)c(C(C)=O)c(=O)n(C8CCCC8)c7n6)nc5)CC4)nn3)C(=O)C2)c(OC(C)C)c1
- Activity [9]: inactive
- Activity [10]: inactive
- Activity [11]: inactive

Structure (SMILES): CC(=O)c1c(C)c2cnc(Nc3ccc(N4CCN(Cc5cn(CCOCCOCCOCCOCCNC(=O)[C@H](CC(C)C)NC(=O)[C@@H](O)[C@H](N)Cc6ccccc6)nn5)CC4)cn3)nc2n(C2CCCC2)c1=O
- Activity [3]: inactive
- Activity [4]: inactive
- Activity [5]: inactive

Structure (SMILES): CC(=O)c1c(C)c2cnc(Nc3ccc(N4CCN(Cc5cn(CCOCCOCCNC(=O)CCC(=O)N[C@H](C(=O)N6C[C@H](O)C[C@H]6C(=O)NCc6ccc(-c7scnc7C)cc6)C(C)(C)C)nn5)CC4)cn3)nc2n(C2CCCC2)c1=O
- Activity [6]: inactive
- Activity [7]: inactive
- Activity [8]: inactive

Structure (SMILES): CCN1C(=O)CCC(N2C(=O)c3cccc(NCCOCCn4cc(CN5CCN(c6ccc(Nc7ncc8c(C)c(C(C)=O)c(=O)n(C9CCCC9)c8n7)nc6)CC5)nn4)c3C2=O)C1=O (configuration not stated)
- Activity [12]: inactive
- Activity [13]: inactive
- Activity [14]: inactive
- Activity [15]: inactive
- Activity [16]: inactive
- Activity [17]: inactive

Structure (SMILES): CC(=O)c1c(C)c2cnc(Nc3ccc(N4CCN(Cc5cn(CCOCCOCCNC(=O)[C@H](CC(C)C)NC(=O)[C@@H](O)[C@H](N)Cc6ccccc6)nn5)CC4)cn3)nc2n(C2CCCC2)c1=O
- Activity [3]: inactive
- Activity [4]: inactive
- Activity [5]: inactive

Structure (SMILES): Cc1nc2c(F)cc(-c3nc(Nc4ccc(CN5CCN(Cc6cn(CCOCCNc7cccc8c7C(=O)N(C7CCC(=O)NC7=O)C8=O)nn6)CC5)cn4)ncc3F)cc2n1C(C)C (configuration not stated)
- DC50 [1]: > 500 nM
- DC50 [2]: 8.6 nM

Structure (SMILES): CC(=O)c1c(C)c2cnc(Nc3ccc(N4CCN(Cc5cn(CCOCCNC(=O)CCC(=O)N[C@H](C(=O)N6C[C@H](O)C[C@H]6C(=O)NCc6ccc(-c7scnc7C)cc6)C(C)(C)C)nn5)CC4)cn3)nc2n(C2CCCC2)c1=O
- Activity [6]: inactive
- Activity [7]: inactive
- Activity [8]: inactive

Structure (SMILES): Cc1nc2c(F)cc(-c3nc(Nc4ccc(CN5CCN(Cc6cn(CCOCCOCCOCCOCCNc7cccc8c7C(=O)N(C7CCC(=O)NC7=O)C8=O)nn6)CC5)cn4)ncc3F)cc2n1C(C)C (configuration not stated)
- DC50 [1]: > 500 nM
- DC50 [2]: 146 nM

Structure (SMILES): CC(=O)c1c(C)c2cnc(Nc3ccc(N4CCNCC4)cn3)nc2n(C2CCCC2)c1=O [PALBOCICLIB]
- IC50 [18]: 45 nM
- Activity [13]: Active
- IC50 [14]: 200 nM
- Activity [15]: Active
- Activity [16]: Active
- Activity [17]: Active

Structure (SMILES): CC(=O)c1c(C)c2cnc(Nc3ccc(N4CCN(CC(=O)NCCOCCOCCNc5cccc6c5C(=O)N(C5CCC(=O)NC5=O)C6=O)CC4)cn3)nc2n(C2CCCC2)c1=O (configuration not stated)
- DC50 [1]: > 100 nM
- DC50 [2]: 24.2 nM
